Results as given in ChEMBL document CHEMBL3621108, “Discovery, Development, and SAR of Aminothiazoles as LIMK Inhibitors with Cellular Anti-Invasive Properties” (J Med Chem, 2015).

Experiments:
LIM domain kinase 1 [1] = molecular target: T1, LIM domain kinase 1 (Homo sapiens, UniProt P53667); assay: Inhibition of recombinant N-terminal 6His-tagged LIMK1 (unknown origin) expressed in Sf21 cells by HTRF assay using cofilin as a substrate
Target sequence in this assay (P53667 whole entry, the tested form may be a part): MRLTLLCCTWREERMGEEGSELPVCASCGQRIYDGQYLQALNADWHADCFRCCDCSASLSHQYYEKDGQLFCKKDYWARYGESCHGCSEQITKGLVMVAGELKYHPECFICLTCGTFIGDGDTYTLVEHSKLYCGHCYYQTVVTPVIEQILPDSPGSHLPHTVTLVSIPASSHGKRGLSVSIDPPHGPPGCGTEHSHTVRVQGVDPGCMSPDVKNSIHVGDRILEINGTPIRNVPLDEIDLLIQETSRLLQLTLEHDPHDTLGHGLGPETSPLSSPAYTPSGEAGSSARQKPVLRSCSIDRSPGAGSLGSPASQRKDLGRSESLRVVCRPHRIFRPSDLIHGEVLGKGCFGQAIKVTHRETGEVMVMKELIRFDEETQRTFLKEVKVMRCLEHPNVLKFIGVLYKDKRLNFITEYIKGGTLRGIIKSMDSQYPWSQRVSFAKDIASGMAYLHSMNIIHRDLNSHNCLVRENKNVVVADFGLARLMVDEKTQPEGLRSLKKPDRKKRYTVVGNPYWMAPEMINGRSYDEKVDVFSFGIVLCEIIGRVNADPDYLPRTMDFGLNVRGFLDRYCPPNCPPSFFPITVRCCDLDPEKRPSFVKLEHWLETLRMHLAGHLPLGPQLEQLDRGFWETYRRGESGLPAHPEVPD

LIM domain kinase 1 [2] = molecular target: T1, LIM domain kinase 1; assay: Inhibition of LIMK1 in human ZR75-1 cells assessed as inhibition of cofilin phosphorylation after 5 hrs; format: cell-based, ZR-75-1
How it was run: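 p-Cofilin biomarker assay in ZR-75-1 cells, imaged and quantified on a Cellomics array scan instrument.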
Target sequence in this assay (P53667 whole entry, the tested form may be a part): as above

MDA-MB-231 = assay: Antiinvasion activity in human MDA-MB-231-luc cells at 3 uM by matrigel inverse invasion assay; format: functional
How it was run: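 MDA MB-231-luc cells plated on underside of transwell filter; invasion into matrigel plug (inverse format) scored by confocal microscopy of plug sections. Inhibition = proportion of cells invading beyond 60 µm versus under 60 µm, relative to control; compound at 3 µM.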

[3] = Metabolic stability in mouse liver microsome assessed per gram of tissue; format: ADME; conditions: microsomes
[4] = Cytotoxicity against human MDA-MB-231 cells assessed as viable cells at 10 uM; format: cell-based; conditions: read-out: Activity
How it was run: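 MTT viability assay; cells exposed to 10 µM inhibitor, read-out as % viable cells.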

LIM domain kinase 2 [5] = molecular target: T2, LIM domain kinase 2 (Homo sapiens, UniProt P53671); assay: Inhibition of human N-terminal GST-tagged LIMK2
How it was run: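 LIMK2 activity measured in a lanthabind-format assay.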
Target sequence in this assay (P53671 whole entry, the tested form may be a part): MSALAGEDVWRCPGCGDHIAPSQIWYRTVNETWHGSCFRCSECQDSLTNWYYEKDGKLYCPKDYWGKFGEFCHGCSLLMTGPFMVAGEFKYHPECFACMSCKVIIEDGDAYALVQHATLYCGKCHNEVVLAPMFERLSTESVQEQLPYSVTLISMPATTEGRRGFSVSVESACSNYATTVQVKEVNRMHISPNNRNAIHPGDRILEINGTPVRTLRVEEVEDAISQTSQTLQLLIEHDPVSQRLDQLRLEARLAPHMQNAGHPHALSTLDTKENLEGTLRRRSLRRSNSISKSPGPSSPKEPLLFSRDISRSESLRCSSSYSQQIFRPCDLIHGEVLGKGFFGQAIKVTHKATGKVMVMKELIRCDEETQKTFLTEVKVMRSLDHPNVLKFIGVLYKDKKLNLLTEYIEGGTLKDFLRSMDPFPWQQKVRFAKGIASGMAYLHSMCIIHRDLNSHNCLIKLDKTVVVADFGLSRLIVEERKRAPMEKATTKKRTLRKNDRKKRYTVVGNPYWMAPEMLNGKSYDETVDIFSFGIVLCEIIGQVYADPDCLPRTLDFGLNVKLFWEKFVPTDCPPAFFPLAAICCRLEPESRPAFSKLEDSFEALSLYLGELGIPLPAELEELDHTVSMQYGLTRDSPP

Liver microsome = assay: Metabolic stability in human liver microsome assessed per gram of tissue; format: ADME; conditions: microsomes
LIM domain kinase 1 [6] = molecular target: T1, LIM domain kinase 1; conditions: 10 uM
Target sequence in this assay (P53667 whole entry, looked up, the tested form may be a part): as the sequence (P53667 whole entry, the tested form may be a part) above

[7] = molecular target: T3, Discoidin domain-containing receptor 2 (Homo sapiens) (UniProt Q16832); conditions: 10 uM
T3 sequence (whole entry): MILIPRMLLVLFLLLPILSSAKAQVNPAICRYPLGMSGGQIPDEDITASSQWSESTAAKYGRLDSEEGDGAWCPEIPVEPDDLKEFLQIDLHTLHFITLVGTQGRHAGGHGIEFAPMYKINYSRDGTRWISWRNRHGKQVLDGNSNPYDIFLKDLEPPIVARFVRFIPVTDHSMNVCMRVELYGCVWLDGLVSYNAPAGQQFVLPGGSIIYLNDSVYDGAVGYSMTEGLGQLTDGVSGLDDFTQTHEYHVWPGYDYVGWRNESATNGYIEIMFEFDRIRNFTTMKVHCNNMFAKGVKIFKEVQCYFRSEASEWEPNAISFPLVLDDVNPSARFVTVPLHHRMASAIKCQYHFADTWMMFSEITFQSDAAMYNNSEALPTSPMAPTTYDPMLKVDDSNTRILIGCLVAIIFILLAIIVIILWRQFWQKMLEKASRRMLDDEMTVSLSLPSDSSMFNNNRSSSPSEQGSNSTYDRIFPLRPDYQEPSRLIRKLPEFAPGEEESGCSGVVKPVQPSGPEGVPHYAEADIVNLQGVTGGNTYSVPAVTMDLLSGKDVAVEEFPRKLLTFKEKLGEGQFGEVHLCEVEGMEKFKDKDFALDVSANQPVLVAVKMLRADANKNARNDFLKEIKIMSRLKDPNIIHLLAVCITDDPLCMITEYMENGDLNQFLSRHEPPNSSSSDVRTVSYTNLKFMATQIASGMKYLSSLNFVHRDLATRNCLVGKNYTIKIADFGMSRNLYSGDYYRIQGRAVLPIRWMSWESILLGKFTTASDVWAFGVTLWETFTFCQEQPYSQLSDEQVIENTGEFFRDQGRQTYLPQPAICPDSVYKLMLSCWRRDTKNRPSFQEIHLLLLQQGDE

[8] = molecular target: T4, Serine/threonine-protein kinase MAK (Homo sapiens) (UniProt P20794); conditions: 10 uM
T4 sequence (whole entry): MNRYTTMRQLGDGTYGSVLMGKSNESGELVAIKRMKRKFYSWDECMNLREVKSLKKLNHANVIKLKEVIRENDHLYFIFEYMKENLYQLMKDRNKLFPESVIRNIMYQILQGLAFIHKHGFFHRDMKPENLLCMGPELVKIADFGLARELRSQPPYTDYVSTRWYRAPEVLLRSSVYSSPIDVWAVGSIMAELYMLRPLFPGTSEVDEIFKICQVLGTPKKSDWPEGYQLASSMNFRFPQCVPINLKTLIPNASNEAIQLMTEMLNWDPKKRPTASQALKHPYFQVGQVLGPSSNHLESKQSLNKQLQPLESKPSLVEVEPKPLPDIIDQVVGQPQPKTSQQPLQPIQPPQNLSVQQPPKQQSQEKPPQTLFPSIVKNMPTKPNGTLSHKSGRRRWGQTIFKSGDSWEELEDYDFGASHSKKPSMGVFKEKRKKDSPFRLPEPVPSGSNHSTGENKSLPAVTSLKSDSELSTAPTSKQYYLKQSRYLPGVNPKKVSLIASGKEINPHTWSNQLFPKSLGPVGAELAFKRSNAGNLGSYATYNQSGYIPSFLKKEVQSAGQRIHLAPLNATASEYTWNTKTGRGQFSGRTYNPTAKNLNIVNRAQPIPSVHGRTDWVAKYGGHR

[9] = molecular target: Serine/threonine-protein kinase PAK 3 (Homo sapiens) (UniProt O75914); conditions: 10 uM
Sequence of Serine/threonine-protein kinase PAK 3 (Homo sapiens) (O75914 whole entry, looked up): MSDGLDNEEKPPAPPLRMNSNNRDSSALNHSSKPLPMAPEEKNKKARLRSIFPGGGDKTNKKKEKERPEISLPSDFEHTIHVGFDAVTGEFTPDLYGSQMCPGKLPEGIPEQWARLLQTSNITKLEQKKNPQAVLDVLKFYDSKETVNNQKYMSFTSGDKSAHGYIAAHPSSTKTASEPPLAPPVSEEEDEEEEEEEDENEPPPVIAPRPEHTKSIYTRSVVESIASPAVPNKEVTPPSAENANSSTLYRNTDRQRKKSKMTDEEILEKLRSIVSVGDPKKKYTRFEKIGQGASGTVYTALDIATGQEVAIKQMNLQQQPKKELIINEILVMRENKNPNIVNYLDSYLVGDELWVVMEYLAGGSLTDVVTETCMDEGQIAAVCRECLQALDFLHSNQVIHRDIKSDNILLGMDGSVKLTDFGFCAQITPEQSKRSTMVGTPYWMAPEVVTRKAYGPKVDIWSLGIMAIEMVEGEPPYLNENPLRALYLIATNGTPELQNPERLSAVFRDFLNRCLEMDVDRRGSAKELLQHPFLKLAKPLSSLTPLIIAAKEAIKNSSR

[10] = molecular target: Cyclin-dependent kinase 2 (Homo sapiens) (UniProt P24941); conditions: 10 uM
[11] = molecular target: Cyclin-dependent kinase 18 (Homo sapiens) (UniProt Q07002); conditions: 10 uM
Sequence of Cyclin-dependent kinase 18 (Homo sapiens) (Q07002 whole entry): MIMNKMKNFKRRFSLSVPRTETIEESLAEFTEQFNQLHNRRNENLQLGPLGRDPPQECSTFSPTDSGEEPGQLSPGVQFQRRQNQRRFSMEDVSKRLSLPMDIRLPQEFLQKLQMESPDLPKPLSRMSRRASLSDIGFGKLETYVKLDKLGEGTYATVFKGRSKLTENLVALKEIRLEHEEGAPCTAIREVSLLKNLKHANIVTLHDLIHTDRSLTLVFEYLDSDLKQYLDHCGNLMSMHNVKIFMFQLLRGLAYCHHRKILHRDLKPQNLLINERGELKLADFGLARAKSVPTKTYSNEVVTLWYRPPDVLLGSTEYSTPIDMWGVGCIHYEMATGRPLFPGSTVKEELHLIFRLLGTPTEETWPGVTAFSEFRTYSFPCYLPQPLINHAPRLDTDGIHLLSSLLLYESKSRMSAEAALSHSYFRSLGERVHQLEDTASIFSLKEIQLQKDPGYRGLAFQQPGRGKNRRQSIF

[12] = molecular target: 5'-AMP-activated protein kinase catalytic subunit alpha-2 (Homo sapiens) (UniProt P54646); conditions: 10 uM
Sequence of 5'-AMP-activated protein kinase catalytic subunit alpha-2 (Homo sapiens) (P54646 whole entry, looked up): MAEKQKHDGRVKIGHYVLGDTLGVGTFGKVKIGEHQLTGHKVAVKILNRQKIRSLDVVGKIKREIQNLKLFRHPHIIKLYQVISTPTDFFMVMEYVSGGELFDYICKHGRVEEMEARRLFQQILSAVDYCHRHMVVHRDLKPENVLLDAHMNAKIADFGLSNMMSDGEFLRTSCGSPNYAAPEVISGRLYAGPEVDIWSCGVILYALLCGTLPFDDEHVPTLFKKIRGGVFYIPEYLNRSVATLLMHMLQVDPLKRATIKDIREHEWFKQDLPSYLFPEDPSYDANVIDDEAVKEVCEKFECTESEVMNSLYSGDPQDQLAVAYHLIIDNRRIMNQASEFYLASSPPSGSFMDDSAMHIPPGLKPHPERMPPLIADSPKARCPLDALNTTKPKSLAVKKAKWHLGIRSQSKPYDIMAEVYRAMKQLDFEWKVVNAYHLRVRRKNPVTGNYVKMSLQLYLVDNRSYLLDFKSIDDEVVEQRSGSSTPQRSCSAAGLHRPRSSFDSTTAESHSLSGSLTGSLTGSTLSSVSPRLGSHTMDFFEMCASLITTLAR

[13] = molecular target: Cyclin-dependent kinase 7 (Homo sapiens) (UniProt P50613); conditions: 10 uM
Sequence of Cyclin-dependent kinase 7 (Homo sapiens) (P50613 whole entry, the tested form may be a part): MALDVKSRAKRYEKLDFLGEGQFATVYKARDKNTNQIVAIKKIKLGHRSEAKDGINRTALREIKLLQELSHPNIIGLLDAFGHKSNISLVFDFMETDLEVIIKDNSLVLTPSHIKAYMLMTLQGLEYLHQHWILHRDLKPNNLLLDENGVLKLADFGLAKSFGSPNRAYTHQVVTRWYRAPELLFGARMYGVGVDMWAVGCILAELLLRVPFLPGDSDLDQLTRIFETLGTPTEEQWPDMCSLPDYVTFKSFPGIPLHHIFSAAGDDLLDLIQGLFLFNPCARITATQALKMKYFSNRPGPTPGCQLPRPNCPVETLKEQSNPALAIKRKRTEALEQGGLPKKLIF

LIM domain kinase 2 [14] = molecular target: T2, LIM domain kinase 2; conditions: 10 uM
Target sequence in this assay (P53671 whole entry, looked up, the tested form may be a part): as the sequence (P53671 whole entry, the tested form may be a part) above

[15] = molecular target: T5, Cyclin-dependent kinase-like 2 (Homo sapiens) (UniProt Q92772); conditions: 10 uM
T5 sequence (whole entry): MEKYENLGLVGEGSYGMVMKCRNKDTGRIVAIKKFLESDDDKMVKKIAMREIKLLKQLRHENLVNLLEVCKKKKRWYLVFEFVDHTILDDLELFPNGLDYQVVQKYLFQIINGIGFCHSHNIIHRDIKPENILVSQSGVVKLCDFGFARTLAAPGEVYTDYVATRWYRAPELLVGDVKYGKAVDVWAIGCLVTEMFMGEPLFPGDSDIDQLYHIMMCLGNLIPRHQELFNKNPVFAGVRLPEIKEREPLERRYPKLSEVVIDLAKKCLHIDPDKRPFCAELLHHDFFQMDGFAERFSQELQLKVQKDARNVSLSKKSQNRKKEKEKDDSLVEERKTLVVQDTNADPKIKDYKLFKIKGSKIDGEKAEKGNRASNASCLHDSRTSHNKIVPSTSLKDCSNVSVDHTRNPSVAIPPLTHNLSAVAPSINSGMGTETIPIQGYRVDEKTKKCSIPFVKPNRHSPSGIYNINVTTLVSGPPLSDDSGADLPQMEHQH

[16] = molecular target: 5'-AMP-activated protein kinase catalytic subunit alpha-1 (Homo sapiens) (UniProt Q13131); conditions: 10 uM
Sequence of 5'-AMP-activated protein kinase catalytic subunit alpha-1 (Homo sapiens) (Q13131 whole entry, looked up): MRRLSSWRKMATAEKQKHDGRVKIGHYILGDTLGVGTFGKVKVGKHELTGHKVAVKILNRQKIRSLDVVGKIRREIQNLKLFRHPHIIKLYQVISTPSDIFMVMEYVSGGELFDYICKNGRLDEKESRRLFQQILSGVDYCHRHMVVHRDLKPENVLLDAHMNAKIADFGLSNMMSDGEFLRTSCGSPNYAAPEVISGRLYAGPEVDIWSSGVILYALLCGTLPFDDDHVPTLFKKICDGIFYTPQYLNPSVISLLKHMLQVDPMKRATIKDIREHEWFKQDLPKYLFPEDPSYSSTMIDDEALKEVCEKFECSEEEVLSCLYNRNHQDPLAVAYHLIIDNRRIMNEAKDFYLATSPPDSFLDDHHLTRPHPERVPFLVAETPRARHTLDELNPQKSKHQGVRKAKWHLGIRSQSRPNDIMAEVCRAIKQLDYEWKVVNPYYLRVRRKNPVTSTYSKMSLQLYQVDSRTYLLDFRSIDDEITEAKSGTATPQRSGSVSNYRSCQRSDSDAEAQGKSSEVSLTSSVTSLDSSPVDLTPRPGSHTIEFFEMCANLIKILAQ

[17] = molecular target: T6, Phosphatidylinositol 5-phosphate 4-kinase type-2 gamma (Homo sapiens) (UniProt Q8TBX8); conditions: 10 uM
T6 sequence (whole entry): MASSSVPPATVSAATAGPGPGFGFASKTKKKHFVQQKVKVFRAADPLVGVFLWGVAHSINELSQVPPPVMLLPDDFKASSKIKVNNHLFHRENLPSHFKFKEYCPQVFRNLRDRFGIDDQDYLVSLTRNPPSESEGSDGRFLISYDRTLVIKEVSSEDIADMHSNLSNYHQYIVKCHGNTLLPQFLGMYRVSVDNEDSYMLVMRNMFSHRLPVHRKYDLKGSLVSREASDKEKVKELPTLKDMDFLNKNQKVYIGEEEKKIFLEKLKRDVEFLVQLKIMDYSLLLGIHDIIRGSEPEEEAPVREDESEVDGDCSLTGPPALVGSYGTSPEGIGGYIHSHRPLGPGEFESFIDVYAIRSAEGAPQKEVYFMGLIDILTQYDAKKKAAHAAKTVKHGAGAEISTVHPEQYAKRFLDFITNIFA

[18] = molecular target: T7, Mitogen-activated protein kinase 15 (Homo sapiens) (UniProt Q8TD08); conditions: 10 uM
T7 sequence (whole entry): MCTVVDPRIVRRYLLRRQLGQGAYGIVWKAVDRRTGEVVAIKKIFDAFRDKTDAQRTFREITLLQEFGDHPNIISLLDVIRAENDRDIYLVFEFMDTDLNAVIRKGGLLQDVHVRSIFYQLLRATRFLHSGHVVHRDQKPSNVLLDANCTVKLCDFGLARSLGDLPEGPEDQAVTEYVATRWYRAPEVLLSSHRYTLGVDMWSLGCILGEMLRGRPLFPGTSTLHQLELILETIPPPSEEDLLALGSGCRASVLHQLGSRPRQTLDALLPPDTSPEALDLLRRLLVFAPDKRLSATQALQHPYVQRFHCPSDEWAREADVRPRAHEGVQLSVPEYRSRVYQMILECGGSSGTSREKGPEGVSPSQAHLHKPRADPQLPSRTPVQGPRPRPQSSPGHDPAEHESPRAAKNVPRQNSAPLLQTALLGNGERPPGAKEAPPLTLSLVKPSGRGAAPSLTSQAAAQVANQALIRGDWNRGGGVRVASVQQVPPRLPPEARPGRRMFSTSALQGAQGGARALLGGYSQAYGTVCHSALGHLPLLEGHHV

[19] = molecular target: Serine/threonine-protein kinase 16 (Homo sapiens) (UniProt O75716); conditions: 10 uM
Sequence of Serine/threonine-protein kinase 16 (Homo sapiens) (O75716 whole entry): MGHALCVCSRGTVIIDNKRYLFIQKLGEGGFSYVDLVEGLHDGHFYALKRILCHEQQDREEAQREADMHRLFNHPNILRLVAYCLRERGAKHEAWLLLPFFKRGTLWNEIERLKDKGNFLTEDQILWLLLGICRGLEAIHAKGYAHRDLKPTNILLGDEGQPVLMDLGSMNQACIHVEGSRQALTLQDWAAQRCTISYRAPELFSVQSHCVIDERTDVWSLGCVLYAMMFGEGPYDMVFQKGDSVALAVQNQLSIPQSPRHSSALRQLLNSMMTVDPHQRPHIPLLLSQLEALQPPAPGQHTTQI

Row | Compound | IC50 (LIM domain kinase 1 [1]) [µM] | IC50 (LIM domain kinase 1 [2]) [µM] | also measured
1 | CCCNc1ncc(-c2ccncc2-c2ccccc2Cl)s1 | 0.015 | 3.8 | 
2 | CCCNc1ncc(-c2ccncc2)s1 | 19 |  | 
3 | Cc1ccc(-c2cnccc2-c2cnc(NC(=O)C(C)C)s2)c(Cl)c1 | 0.001 |  | inhibition at 3 µM (MDA-MB-231): 48%; Stability [3]: 19.4 mL/min; viability at 10 µM [4]: 131%; IC50 (LIM domain kinase 2 [5]): 0.003 µM; Stability (Liver microsome): 8.3 mL/min
4 | CCCNc1ncc(-c2cccnc2-c2ccccc2Cl)s1 | 0.327 |  | 
5 | CCCNc1ncc(-c2ccncc2-c2ccccc2C(C)C)s1 | 3.3 |  | 
6 | CCCNc1ncc(-c2ccncc2-c2ccccc2C)s1 | 0.082 | 11.5 | 
7 | C=CCNc1nc(N)c(C(=O)c2ccc3c(c2)OCO3)s1 | 4 |  | 
8 | CCNc1ncc(-c2ccncc2-c2ccccc2Cl)s1 | 0.12 | 14 | 
9 | CCCNc1ncc(-c2ccncc2-c2ccc(Cl)cc2)s1 | 0.62 |  | 
10 | CCCNc1ncc(-c2cnccc2-c2ccccc2Cl)s1 | 0.574 |  | 
11 | CCCNc1ncc(-c2ccncc2-c2ccc(OC)cc2C(F)(F)F)s1 | 0.013 | 2.5 | 
12 | CCCNc1ncc(-c2ccncc2-c2ccccc2C(F)(F)F)s1 | 0.037 | 2.2 | 
13 | CC(C)C(=O)Nc1ncc(-c2ccncc2-c2ccccc2Cl)s1 | 0.003 | 0.8 | 
14 | CCCNc1ncc(-c2ccncc2-c2cccc(Cl)c2)s1 | 0.5 |  | 
15 | C[C@H](Nc1ncc(-c2ccncc2-c2ccccc2Cl)s1)c1ccccc1 | 0.04 | 9.2 | 
16 | CCCNc1ncc(-c2ncccc2-c2ccccc2Cl)s1 | ≥ 30 |  | 
17 | CCCN(C)c1ncc(-c2ccncc2-c2ccccc2Cl)s1 | 3.1 |  | 
18 | CC(C)CNc1ncc(-c2ccncc2-c2ccccc2Cl)s1 | 0.005 | 1.5 | inhibition at 3 µM (MDA-MB-231): 34%; viability at 10 µM [4]: 88%
19 | COc1ccc(-c2cnccc2-c2cnc(NC(=O)C(C)C)s2)c(C(F)(F)F)c1 |  | 2 | inhibition at 3 µM (MDA-MB-231): 52%; inhibition (LIM domain kinase 1 [6]): > 90%; inhibition [7]: > 90%; Stability [3]: 5.2 mL/min; inhibition [8]: > 90%; inhibition [9]: > 90%; inhibition [10]: > 90%; inhibition [11]: > 90%; viability at 10 µM [4]: 106%; inhibition [12]: > 90%; inhibition [13]: > 90%; inhibition (LIM domain kinase 2 [14]): > 90%; IC50 (LIM domain kinase 2 [5]): 0.048 µM; inhibition [15]: > 90%; inhibition [16]: > 90%; inhibition [17]: > 90%; Stability (Liver microsome): 3.7 mL/min; inhibition [18]: > 90%; inhibition [19]: > 90%
20 | C[C@@H](Nc1ncc(-c2ccncc2-c2ccccc2Cl)s1)c1ccccc1 | 0.004 | 2.1 | 
21 | Nc1ncc(-c2ccncc2-c2ccccc2Cl)s1 | 0.27 | > 30 | 
22 | CC(=O)Nc1ncc(-c2ccncc2-c2ccccc2Cl)s1 | 0.02 | 1.4 | 
23 | Clc1ccccc1-c1cnccc1-c1cnc(Nc2ccccc2)s1 | 0.003 | 0.6 | 
24 | CCCNc1ncc(-c2ccncc2-c2ccccc2)s1 | 0.85 |  | 
